Measured values reported in ChEMBL document CHEMBL4351018, “Novel phenanthridin-6(5H)-one derivatives as potent and selective BET bromodomain inhibitors: Rational design, synthesis and biological evaluation” (Eur J Med Chem, 2019).

Tests used:
[1] = Volume of distribution at steady state in Sprague-Dawley rat at 10 mg/kg, po measured for 0.083 to 24 hrs by LC-MS/MS analysis; format: ADME, organism-based; conditions: in vivo
A549 [2] = experiment: Inhibition of BET in human A549 cells assessed as downregulation of c-Myc protein expression level incubated for 48 hrs by western blot analysis; format: cell-based
In short: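 A549 cells seeded at 400000 per well, grown overnight in 10% FBS medium, then given serially diluted compound for 48 h. c-Myc in lysates detected with a mouse monoclonal antibody; GAPDH used as loading control.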

A549 [3] = experiment: Induction of apoptosis in human A549 cells assessed as early apoptotic cells at 0.3 uM incubated for 48 hrs by annexin V-FITC/PI double staining based flow cytometric analysis (reference value: 1.76%); format: functional
[4] = Tmax in Sprague-Dawley rat at 2.5 mg/kg, iv measured for 0.083 to 24 hrs by LC-MS/MS analysis; format: ADME, organism-based; conditions: in vivo
A549 [5] = experiment: Induction of apoptosis in human A549 cells assessed as viable cells at 1.0 uM incubated for 48 hrs by annexin V-FITC/PI double staining based flow cytometric analysis (reference value: 98.2%); format: functional; conditions: A549, 48 h, read-out: Activity
[6] = target: Bromodomain-containing protein 4 (Homo sapiens, UniProt O60885); experiment: Binding affinity to recombinant human His-tagged BRD4 bromodomain 1 expressed in […] insect cells using biotinylated H4(1 to 21)K5/8/12/16Ac peptide as substrate at 20 uM preincubated for 30 mins followed by substrate addition and measured after 30 mins by Alpha screen assay relative to control
A549 [7] = experiment: Induction of apoptosis in human A549 cells assessed as late apoptotic cells at 0.3 uM incubated for 48 hrs by annexin V-FITC/PI double staining based flow cytometric analysis (reference value: 0.039%); format: functional
HepG2 = experiment: Antiproliferative activity against human HepG2 cells incubated for 48 hrs by MTT assay; format: functional, cell-based; conditions: HepG2, 48 h
In short: (§1)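 Cells kept in DMEM or RPMI 1640 with 10% FBS at 37 °C, 5% CO2. MTT added for 4 h at 37 °C, formazan dissolved in DMSO, OD read at 570 nm. Survival % taken relative to blank and control wells. Triplicate runs; IC50 from curve fit.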

PANC-1 = experiment: Antiproliferative activity against human PANC1 cells incubated for 48 hrs by MTT assay; format: functional, cell-based; conditions: PANC-1, 48 h; in short: as §1
A549 [8] = experiment: Induction of apoptosis in human A549 cells assessed as late apoptotic cells at 3.0 uM incubated for 48 hrs by annexin V-FITC/PI double staining based flow cytometric analysis (reference value: 0.039%); format: functional
[9] = AUC (0 to t) in Sprague-Dawley rat at 2.5 mg/kg, iv measured for 0.083 to 24 hrs by LC-MS/MS/MS analysis; format: ADME, organism-based; design: time upper 24 hr, dose 2.5 mg/kg, time lower 0.083 hr, route intravenous; conditions: in vivo
A549 [10] = experiment: Induction of apoptosis in human A549 cells assessed as early apoptotic cells at 3.0 uM incubated for 48 hrs by annexin V-FITC/PI double staining based flow cytometric analysis (reference value: 1.76%); format: functional
A549 [11] = experiment: Induction of apoptosis in human A549 cells assessed as necrotic cells at 1.0 uM incubated for 48 hrs by annexin V-FITC/PI double staining based flow cytometric analysis (reference value: 0%); format: functional
A549 [12] = experiment: Induction of apoptosis in human A549 cells assessed as early apoptotic cells at 5.0 uM incubated for 48 hrs by annexin V-FITC/PI double staining based flow cytometric analysis (reference value: 1.76%); format: functional
[13] = target: Bromodomain-containing protein 3 (Homo sapiens) (UniProt Q15059); experiment: Binding affinity to BRD3 bromodomain 1 (unknown origin) at 20 uM by Alpha screen assay relative to control
Sequence of Bromodomain-containing protein 3 (Homo sapiens) (Q15059 2-726 limits assumed): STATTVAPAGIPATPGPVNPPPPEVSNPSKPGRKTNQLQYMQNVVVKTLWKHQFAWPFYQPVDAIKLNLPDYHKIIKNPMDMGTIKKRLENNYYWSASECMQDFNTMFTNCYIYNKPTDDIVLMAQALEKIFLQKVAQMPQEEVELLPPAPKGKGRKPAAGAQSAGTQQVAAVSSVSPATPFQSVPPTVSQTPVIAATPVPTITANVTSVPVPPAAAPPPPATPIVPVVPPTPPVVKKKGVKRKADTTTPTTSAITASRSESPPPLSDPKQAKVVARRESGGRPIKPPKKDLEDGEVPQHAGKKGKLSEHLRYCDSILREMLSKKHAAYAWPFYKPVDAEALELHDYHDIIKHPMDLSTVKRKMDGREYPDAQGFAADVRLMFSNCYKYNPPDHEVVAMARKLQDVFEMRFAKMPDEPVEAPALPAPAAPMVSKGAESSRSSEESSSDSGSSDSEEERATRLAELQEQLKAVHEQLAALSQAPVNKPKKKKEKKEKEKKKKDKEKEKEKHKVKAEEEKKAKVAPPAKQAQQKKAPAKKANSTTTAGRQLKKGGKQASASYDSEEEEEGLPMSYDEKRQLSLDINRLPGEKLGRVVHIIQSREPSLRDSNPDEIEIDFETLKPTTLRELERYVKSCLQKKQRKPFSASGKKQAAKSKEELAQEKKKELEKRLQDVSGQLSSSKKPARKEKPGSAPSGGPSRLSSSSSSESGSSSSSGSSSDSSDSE

[14] = AUC (0 to t) in Sprague-Dawley rat at 10 mg/kg, po measured for 0.083 to 24 hrs by LC-MS/MS analysis; format: ADME, organism-based; design: time 0.083-24 hr, dose 10 mg/kg, route oral; conditions: in vivo
A549 [15] = experiment: Induction of apoptosis in human A549 cells assessed as necrotic cells at 3.0 uM incubated for 48 hrs by annexin V-FITC/PI double staining based flow cytometric analysis (reference value: 0%); format: functional
[16] = target: T1, Bromodomain-containing protein 9 (Homo sapiens) (UniProt Q9H8M2); experiment: Binding affinity to BRD9 (unknown origin) at 20 uM by Alpha screen assay relative to control
T1 sequence (whole entry): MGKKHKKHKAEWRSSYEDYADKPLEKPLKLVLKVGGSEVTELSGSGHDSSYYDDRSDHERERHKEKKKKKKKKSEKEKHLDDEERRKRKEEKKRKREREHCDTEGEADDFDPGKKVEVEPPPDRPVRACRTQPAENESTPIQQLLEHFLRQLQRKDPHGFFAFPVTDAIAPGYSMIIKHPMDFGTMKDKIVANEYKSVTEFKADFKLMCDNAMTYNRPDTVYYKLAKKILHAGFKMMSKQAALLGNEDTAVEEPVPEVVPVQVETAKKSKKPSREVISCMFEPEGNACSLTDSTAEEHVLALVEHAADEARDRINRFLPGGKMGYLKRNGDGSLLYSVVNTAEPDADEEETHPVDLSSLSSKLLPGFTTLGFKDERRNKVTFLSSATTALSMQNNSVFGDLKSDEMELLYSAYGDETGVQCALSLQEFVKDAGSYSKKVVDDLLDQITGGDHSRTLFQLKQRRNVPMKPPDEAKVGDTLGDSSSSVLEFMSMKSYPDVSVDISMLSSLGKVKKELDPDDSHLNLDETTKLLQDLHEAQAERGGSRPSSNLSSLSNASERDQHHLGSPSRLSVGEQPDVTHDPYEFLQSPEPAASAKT

[17] = Metabolic stability in human liver microsomes assessed as half life at 1 uM measured for 0.025 to 2 hrs in presence of betaNADPH by LC-MS/MS analysis; format: ADME, Microsome
In short: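 1 μM compound incubated at 37 °C with human liver microsomes (0.5 mg/mL), 1.7 mM β-NADPH and 3.3 mM MgCl2 in 0.1 M phosphate buffer pH 7.4, with DMSO below 0.1%. Remaining parent measured by LC-MS/MS; half-life from concentration-time regression.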

[18] = Apparent clearance in Sprague-Dawley rat at 10 mg/kg, po measured for 0.083 to 24 hrs by LC-MS/MS analysis; format: ADME, organism-based; conditions: in vivo, read-out: CL(app) (converted)
A549 [19] = experiment: Induction of cell cycle arrest in human A549 cells assessed as accumulation at […] phase at 1.0 uM incubated for 48 hrs by BrdU/PI staining based flow cytometric analysis; format: functional
In short: (§2)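 Subconfluent A549 cells exposed 48 h to 0.3–5.0 μM with DMSO vehicle control. Pulse-labelled with 10 μM BrdU for 30 min at 37 °C before harvest. Fixed in 70% ethanol, denatured in 2 M HCl, neutralised, then stained with fluorescein anti-BrdU antibody and propidium iodide. Analysed by flow cytometry with 488 nm excitation.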

[20] = target: Bromodomain-containing protein 2 (Homo sapiens) (UniProt P25440); experiment: Binding affinity to BRD2 bromodomain 1 (unknown origin) at 20 uM by Alpha screen assay relative to control
Sequence of Bromodomain-containing protein 2 (Homo sapiens) (P25440 whole entry, looked up): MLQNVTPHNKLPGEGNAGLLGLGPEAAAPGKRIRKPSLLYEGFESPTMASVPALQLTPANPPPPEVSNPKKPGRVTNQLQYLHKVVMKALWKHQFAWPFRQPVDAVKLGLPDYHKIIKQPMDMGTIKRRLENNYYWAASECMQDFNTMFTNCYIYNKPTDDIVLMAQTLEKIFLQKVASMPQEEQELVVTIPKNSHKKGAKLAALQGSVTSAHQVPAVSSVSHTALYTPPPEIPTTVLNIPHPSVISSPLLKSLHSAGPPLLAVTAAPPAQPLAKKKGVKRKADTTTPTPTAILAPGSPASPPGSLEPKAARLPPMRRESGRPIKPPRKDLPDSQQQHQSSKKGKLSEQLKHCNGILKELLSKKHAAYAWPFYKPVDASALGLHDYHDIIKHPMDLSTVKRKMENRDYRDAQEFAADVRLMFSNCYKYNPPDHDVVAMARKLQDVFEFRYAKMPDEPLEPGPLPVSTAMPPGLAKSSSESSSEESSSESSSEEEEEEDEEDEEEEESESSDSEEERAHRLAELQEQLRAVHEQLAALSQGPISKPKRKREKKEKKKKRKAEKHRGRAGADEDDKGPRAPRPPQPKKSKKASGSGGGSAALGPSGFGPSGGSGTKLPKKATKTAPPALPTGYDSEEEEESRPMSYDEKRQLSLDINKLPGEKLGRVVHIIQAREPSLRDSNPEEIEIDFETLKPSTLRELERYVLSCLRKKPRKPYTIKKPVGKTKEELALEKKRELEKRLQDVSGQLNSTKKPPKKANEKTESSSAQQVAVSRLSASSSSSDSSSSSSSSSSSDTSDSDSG

A549 [21] = experiment: Induction of cell cycle arrest in human A549 cells assessed as increase in accumulation at M phase incubated for 48 hrs by BrdU/PI staining based flow cytometric analysis; format: functional; in short: as §2

Vdss [1]: 97.34 L/kg | Tmax [4]: 4.98 min | Activity [6]: > 70% | IC50 (HepG2): 4.83 µM | IC50 (PANC-1): 6.7 µM | AUC(0-t) [9]: 383 ng·h/mL | Activity [13]: > 70% | AUC(0-t) [14]: 566 ng·h/mL | Activity [16]: > 30% | half-life at 1 µM [17]: 4.17 h | CL/F [18]: 303 mL/min/kg | Activity [20]: > 70%
SMILES: COc1ccc(Cl)cc1S(=O)(=O)Nc1ccc2[nH]c(=O)c3ccccc3c2c1
inhibition (A549 [2]): Dose-dependent effect | Activity (A549 [3]): 27.7% | viability at 1 µM (A549 [5]): 46.1% | Activity (A549 [7]): 2.63% | Activity (A549 [8]): 7.11% | Activity (A549 [10]): 68.3% | Activity (A549 [11]): 0.044% | Activity (A549 [12]): 72% | Activity (A549 [15]): 0% | Activity (A549 [19]): 70.3% | Activity (A549 [21]): Dose-dependent effect
